Laboratory results taken from ChEMBL document CHEMBL1137710, “Synthesis and in vitro antitumor activity of new quinoxaline derivatives” (2009).

Tests used:
Format in all cases: functional
[1] = system: MDA-MB-231; assay: Growth inhibition of human MDA-MB-231 cells after 48 hrs by sulforhodamine B assay; conditions: MDA-MB-231, 48 h
Procedure, shortened: (§1)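 NCI 60-human-tumor-cell-line panel, with compounds tested over a 5-log dose range. Values are taken from dose-response curves as log10 molar concentrations: GI50 is 50% net growth inhibition, TGI is total growth inhibition, and LC50 is 50% net cell death.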

[2] = system: NCI-H460; assay: Anticancer activity against human NCI-H460 cells assessed as cell growth at 100 uM after 48 hrs by sulforhodamine B assay; conditions: NCI-H460, 48 h, read-out: Activity
[3] = system: NCI-H322M; assay: Growth inhibition of human NCI-H322M cells after 48 hrs by sulforhodamine B assay; procedure, shortened: as §1
[4] = system: UO-31; assay: Growth inhibition of human UO31 cells after 48 hrs by sulforhodamine B assay; conditions: UO-31, 48 h
Procedure, shortened: (§2)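 Run in the NCI 60-human-tumour-cell-line panel, tested over a 5-log dose range. Dose–response curves gave three values per cell line, each as a log10 molar concentration: GI50 (50% inhibition of net cell growth), TGI (total inhibition of net growth) and LC50 (50% net cell death). The mean graph midpoint is the arithmetic mean over all lines, with insensitive lines entered at the highest concentration tested.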

[5] = system: KM12; assay: Growth inhibition of human KM12 cells after 48 hrs by sulforhodamine B assay; conditions: KM12, 48 h; procedure, shortened: as §1
[6] = system: PC-3; assay: Growth inhibition of human PC3 cells after 48 hrs by sulforhodamine B assay; conditions: PC-3, 48 h; procedure, shortened: as §1
[7] = system: HOP-62; assay: Growth inhibition of human HOP62 cells after 48 hrs by sulforhodamine B assay; conditions: HOP-62, 48 h; procedure, shortened: as §1
[8] = system: MCF7; assay: Growth inhibition of human MCF7 cells after 48 hrs by sulforhodamine B assay; conditions: MCF7, 48 h; procedure, shortened: as §1
[9] = system: OVCAR-3; assay: Growth inhibition of human OVCAR-3 cells after 48 hrs by sulforhodamine B assay; conditions: OVCAR-3, 48 h; procedure, shortened: as §1
[10] = system: SF-268; assay: Anticancer activity against human SF268 cells assessed as cell growth at 100 uM after 48 hrs by sulforhodamine B assay; conditions: SF-268, 48 h, read-out: Activity
[11] = system: OVCAR-5; assay: Growth inhibition of human OVCAR5 cells after 48 hrs by sulforhodamine B assay; conditions: OVCAR-5, 48 h; procedure, shortened: as §1
[12] = system: CAKI-1; assay: Growth inhibition of human Caki1 cells after 48 hrs by sulforhodamine B assay; conditions: CAKI-1, 48 h; procedure, shortened: as §1
[13] = system: IGROV-1; assay: Growth inhibition of human IGROV1 cells after 48 hrs by sulforhodamine B assay; conditions: IGROV-1, 48 h; procedure, shortened: as §1
[14] = Growth inhibition of human Hs 578T cells after 48 hrs by sulforhodamine B assay; procedure, shortened: as §1
[15] = system: TK-10; assay: Growth inhibition of human TK10 cells after 48 hrs by sulforhodamine B assay; conditions: TK-10, 48 h; procedure, shortened: as §2
[16] = system: NCI-H460; assay: Growth inhibition of human NCI-H460 cells after 48 hrs by sulforhodamine B assay; conditions: NCI-H460, 48 h; procedure, shortened: as §1
[17] = system: NCI-H522; assay: Growth inhibition of human NCI-H522 cells after 48 hrs by sulforhodamine B assay; conditions: NCI-H522, 48 h; procedure, shortened: as §1
[18] = system: UACC-257; assay: Growth inhibition of human UACC257 cells after 48 hrs by sulforhodamine B assay; conditions: UACC-257, 48 h; procedure, shortened: as §2
[19] = system: MDA-MB-435; assay: Growth inhibition of human MDA-MB-435 cells after 48 hrs by sulforhodamine B assay; conditions: MDA-MB-435, 48 h; procedure, shortened: as §1
[20] = system: OVCAR-8; assay: Growth inhibition of human OVCAR8 cells after 48 hrs by sulforhodamine B assay; conditions: OVCAR-8, 48 h; procedure, shortened: as §1
[21] = system: SK-MEL-5; assay: Growth inhibition of human SK-MEL-5 cells after 48 hrs by sulforhodamine B assay; conditions: SK-MEL-5, 48 h; procedure, shortened: as §1
[22] = system: 786-0; assay: Growth inhibition of human 786-0 cells after 48 hrs by sulforhodamine B assay; conditions: 786-0, 48 h; procedure, shortened: as §1
[23] = system: COLO 205; assay: Growth inhibition of human COLO205 cells after 48 hrs by sulforhodamine B assay; conditions: COLO 205, 48 h; procedure, shortened: as §1
[24] = system: SF-295; assay: Growth inhibition of human SF295 cells after 48 hrs by sulforhodamine B assay; conditions: SF-295, 48 h; procedure, shortened: as §1
[25] = system: U-251; assay: Growth inhibition of human U251 cells after 48 hrs by sulforhodamine B assay; conditions: U-251, 48 h; procedure, shortened: as §2
[26] = system: SK-OV-3; assay: Growth inhibition of human SKOV3 cells after 48 hrs by sulforhodamine B assay; conditions: SK-OV-3, 48 h; procedure, shortened: as §1
[27] = system: SF-268; assay: Growth inhibition of human SF268 cells after 48 hrs by sulforhodamine B assay; conditions: SF-268, 48 h; procedure, shortened: as §1
[28] = system: MCF7; assay: Anticancer activity against human MCF7 cells assessed as cell growth at 100 uM after 48 hrs by sulforhodamine B assay; conditions: MCF7, 48 h, read-out: Activity
[29] = system: SNB-19; assay: Growth inhibition of human SNB19 cells after 48 hrs by sulforhodamine B assay; conditions: SNB-19, 48 h; procedure, shortened: as §2
[30] = system: OVCAR-4; assay: Growth inhibition of human OVCAR4 cells after 48 hrs by sulforhodamine B assay; conditions: OVCAR-4, 48 h; procedure, shortened: as §1
[31] = read-out: pLC50 (the source's name) (converted)

Compound `COc1ccc(CNc2nc3cc(N)cc(N)c3nc2-c2ccccc2)cc1OC` has a GI50 [1] of 11.2 µM, a CC50 [1, 31] of 79.4 µM and a TGI ([1]; read-out: pTGI (converted)) of 29.5 µM. The growth at 100 µM [2] was 3%, the GI50 [3] was 22.9 µM and the LC50 [3] was 100 µM. It also gave a TGI ([3]; read-out: pTGI (converted)) of 47.9 µM, a GI50 [4] of 13.5 µM and a CC50 [4, 31] greater than 100 µM. The TGI ([4]; read-out: pTGI (converted)) was 45.7 µM, the GI50 [5] was 13.2 µM and the LC50 (50% net cell kill) [5] was 72.4 µM. The TGI ([5]; read-out: pTGI (converted)) was 30.9 µM, the GI50 [6] was 8.32 µM and the CC50 [6, 31] was 83.2 µM. The TGI ([6]; read-out: pTGI (converted)) was 27.5 µM, the GI50 [7] was 18.2 µM and the LC50 [7] was 64.6 µM. It also gave a TGI ([7]; read-out: pTGI (converted)) of 34.7 µM, a GI50 [8] of 25.7 µM and a CC50 [8, 31] greater than 100 µM. It also gave a TGI ([8]; read-out: pTGI (converted)) greater than 100 µM, a GI50 [9] of 1.32 µM and a CC50 [9, 31] of 8.51 µM. It also gave a TGI ([9]; read-out: pTGI (converted)) of 3.31 µM, a growth at 100 µM [10] of 47% and a GI50 [11] of 20.9 µM. The CC50 [11, 31] was 81.3 µM, the TGI ([11]; read-out: pTGI (converted)) was 41.7 µM and the GI50 [12] was 11.2 µM. It also gave a CC50 [12, 31] of 53.7 µM, a TGI ([12]; read-out: pTGI (converted)) of 24.5 µM and a GI50 [13] of 11.5 µM. For the same compound, the CC50 [13, 31] was greater than 100 µM, the TGI ([13]; read-out: pTGI (converted)) was 40.7 µM and the GI50 [14] was 33.9 µM. For the same compound, the CC50 [14, 31] was greater than 100 µM, the TGI ([14]; read-out: pTGI (converted)) was greater than 100 µM and the GI50 [15] was 16.6 µM. For the same compound, the CC50 [15, 31] was 64.6 µM, the TGI ([15]; read-out: pTGI (converted)) was 32.4 µM and the GI50 [16] was 24 µM. It also gave an LC50 (50% net cell kill) [16] greater than 100 µM, a TGI ([16]; read-out: pTGI (converted)) of 91.2 µM and a GI50 [17] of 2.69 µM. For the same compound, the LC50 [17] was 63.1 µM, the TGI ([17]; read-out: pTGI (converted)) was 6.31 µM and the GI50 [18] was 12.9 µM. For the same compound, the CC50 [18, 31] was 55 µM, the TGI ([18]; read-out: pTGI (converted)) was 26.9 µM and the GI50 [19] was 1.95 µM. The CC50 [19, 31] was 8.51 µM, the TGI ([19]; read-out: pTGI (converted)) was 4.07 µM and the GI50 [20] was 6.76 µM. It also gave a CC50 [20, 31] greater than 100 µM, a TGI ([20]; read-out: pTGI (converted)) of 33.9 µM and a GI50 [21] of 10 µM. It also gave a CC50 [21, 31] of 77.6 µM, a TGI ([21]; read-out: pTGI (converted)) of 27.5 µM and a GI50 [22] of 15.5 µM. It also gave a CC50 [22, 31] of 75.9 µM, a TGI ([22]; read-out: pTGI (converted)) of 34.7 µM and a GI50 [23] of 7.94 µM. For the same compound, the LC50 (50% net cell kill) [23] was greater than 100 µM, the TGI ([23]; read-out: pTGI (converted)) was greater than 100 µM and the GI50 [24] was 13.2 µM. For the same compound, the LC50 (50% net cell kill) [24] was 58.9 µM, the TGI ([24]; read-out: pTGI (converted)) was 28.2 µM and the GI50 [25] was 17 µM. The LC50 (50% net cell kill) [25] was 89.1 µM, the TGI ([25]; read-out: pTGI (converted)) was 38.9 µM and the GI50 [26] was 21.9 µM. For the same compound, the CC50 [26, 31] was greater than 100 µM, the TGI ([26]; read-out: pTGI (converted)) was 46.8 µM and the GI50 [27] was 14.8 µM. For the same compound, the LC50 [27] was greater than 100 µM, the TGI ([27]; read-out: pTGI (converted)) was 60.3 µM and the growth at 100 µM [28] was 0%. For the same compound, the GI50 [29] was 25.7 µM, the LC50 [29] was greater than 100 µM and the TGI ([29]; read-out: pTGI (converted)) was greater than 100 µM. It also gave a GI50 [30] of 2.69 µM, a CC50 [30, 31] of 52.5 µM and a TGI ([30]; read-out: pTGI (converted)) of 7.41 µM.
